Converted amounts (≈) assume the structure as drawn.
What was measured:
HT-29 = experiment: Cytotoxicity against human HT-29 cells 0.5 to 50 ug/ml; type: functional, cell-based
Outline: (§1)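 Cells tested at three concentrations (50, 5 and 0.5 μg/mL). HT-29 (human colon adenocarcinoma) obtained from ATCC. P-388 (mouse lymphocytic leukemia) line supplied by an outside laboratory. Assay otherwise run per a previously described procedure.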

P388 [1] = experiment: Cytotoxicity against mouse P388 cells at 0.5 to 50 ug/ml; type: functional, cell-based; outline: as §1
P388 [2] = experiment: Cytotoxicity against mouse P388 cells; type: functional; conditions: read-out: ED50 (the source's name)
Outline: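 P-388 mouse lymphocytic leukemia cells, supplied by an academic laboratory. Test compounds were run at three concentrations (50, 5 and 0.5 μg/mL), following a previously described cytotoxicity procedure.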

Compound	Activity (HT-29)	Activity (P388 [1])	EC50 (P388 [2]) [µg/mL]
C/C1=C\CC[C@](C)(O)[C@H]2C[C@@H]2[C@@](C)(C/C=C/C(C)(C)O)CC1	Not toxic	Not toxic	
C=C(C)C(CC[C@@]1(C)CC/C(C)=C/[C@H](OC(C)=O)C[C@](C)(O)[C@H]2C[C@@H]21)OO (stereo not given in full) [PACIFICIN H]	Not toxic		2.01 (≈ 5.28 µM)
CC(=O)O[C@H]1/C=C(\C)CC[C@](C)(C/C=C/C(C)(C)OO)[C@H]2C[C@@H]2[C@@](C)(O)C1	Not toxic	Not toxic	
CC(C)(/C=C/C[C@@]1(C)CC[C@]2(C)O[C@H]2CC[C@](C)(O)[C@H]2C[C@@H]21)OO [PACIFICIN C]	Not toxic		1.44 (≈ 4.25 µM)
C=C(C)C(O)CC[C@@]1(C)CC[C@]2(C)O[C@H]2CC[C@](C)(O)[C@H]2C[C@@H]21 (stereo not given in full)	Not toxic	Not toxic	
C=C1CC/C=C(\C)CC[C@](C)(CCC=C(C)C)[C@H]2C[C@H]12	Not toxic	Not toxic	
CC(C)(O)/C=C/C[C@@]1(C)CC[C@]2(C)O[C@H]2CC[C@](C)(O)[C@H]2C[C@@H]21	Not toxic	Not toxic	
C=C(C)C(CC[C@@]1(C)CC[C@]2(C)O[C@H]2CC[C@](C)(O)[C@H]2C[C@@H]21)OO (stereo not given in full)	Not toxic	Not toxic	
C=C1CC/C=C(\C)CC[C@](C)(C/C=C/C(C)(C)O)[C@H]2C[C@H]12	Not toxic	Not toxic	
CC(C)=CCC[C@@]1(C)CC[C@]2(C)O[C@H]2CC[C@](C)(O)[C@H]2C[C@@H]21	Not toxic	Not toxic	
